Results taken from PMC6850403 (Clinical Pharmacology in Drug Development, 2019).
Read-outs that look alike come from different tables or passages of the source.

What was measured:
[1] = type: in vivo, human; settings: for clearance: CL; for half-life: t½
How it was run: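 Open-label, randomized 2-period, 2-sequence crossover in 12 healthy volunteers, fasted ≥10 h. Single 100 mg oral tablet with water to 240 mL, or 50 mg IV (1 mg/mL over 1.25 h). Plasma sampled 0–96 h and assayed by HPLC-MS/MS (LLOQ 3 ng/mL). Noncompartmental analysis used: CL/F = dose/AUC0‐∞. Log dose-normalized AUCs fitted by linear mixed-effect model; ratios exponentiated with 90% CI.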

[2] = Safety and tolerability evaluation in the absolute bioavailability study; type: in vivo, human
How it was run: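 Healthy subjects in a randomized crossover each received a single 100 mg oral tablet and a single 50 mg IV infusion over 1.25 h, fasted. Recorded as AEs: adverse drug reactions, illnesses with onset during study, exacerbation of previous illness, clinically significant physical-examination changes and abnormal objective test findings. Vital signs, ECG and laboratory parameters were monitored.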

Human mass balance = type: in vivo; settings: urine, po, 100 mg
[3] = Hepatic extraction estimate, well-stirred model; parameters: species or system human; settings: hepatic blood flow of 87 L/h
[4] = once daily (QD), patients with advanced myeloid malignancies; cited from earlier work
[5] = cited from earlier work
[6] = system: cytochrome P450 (CYP) 3A4/5; settings: preclinical studies; cited from earlier work
[7] = single 100‐mg dose; cited from earlier work
[8] = weakly basic drug; cited from earlier work
human blood = settings: parenteral formulation, in vitro; cited from earlier work
[9] = parenteral formulation, rabbit; cited from earlier work
[10] = cited from earlier work; remark: listed apart in the source
[11] = cited from earlier work; remark: listed apart in the source
[12] = in vitro data and data from the ADME study; cited from earlier work
[13] = 100 mg oral tablet, single dose, fasted
[14] = human, plasma, iv, 50 mg, arithmetic mean ± SD, 50 mg IV, single dose, fasted
[15] = human, plasma, iv, 50 mg, geometric mean (geometric CV, %), 50 mg IV, single dose, fasted
[16] = human, plasma, po, 100 mg, arithmetic mean ± SD, 100 mg oral tablet, single dose, fasted

## CN1CC[C@@H](NC(=O)Nc2ccc(C#N)cc2)C[C@@H]1c1nc2ccccc2[nH]1 [Glasdegib]
[1]; 50 mg IV
  AUC0‐last(dn), dose normalized geometric mean from the statistical model: 96.98 ng·h/mL/mg
  AUC0‐∞(dn), dose normalized geometric mean from the statistical model: 98.90 ng·h/mL/mg
  Intersubject variability in CL, %CV of the geometric mean: 38%
[1]; 50 mg IV, single dose, fasted
  t½, arithmetic mean ± SD: 13.78 ± 2.97 h
[1]; 100 mg oral tablet
  AUC0‐last(dn), dose normalized geometric mean from the statistical model: 74.88 ng·h/mL/mg
  AUC0‐∞(dn), dose normalized geometric mean from the statistical model: 76.28 ng·h/mL/mg
  Intersubject variability in CL/F, %CV of the geometric mean: 38%
[1]; [13]
  CL/F, arithmetic mean ± SD: 13.87 ± 4.51 L/h
  CL/F, geometric mean (geometric CV, %): 13.10 (38) L/h
  t½, arithmetic mean ± SD: 14.26 ± 2.45 h
[1]; 100 mg oral tablet, single dose, fasted, listed as glasdegib
  CL/F, arithmetic mean ± SD: 13.87 L/h
[1]; human, plasma, iv, 50 mg
  Tmax: 1.27 h
[1]; human, plasma, iv, 50 mg, AUC0‐last, arithmetic mean ± SD, 50 mg IV, single dose, fasted
  AUC: 5120 ± 2160 ng·h/mL
[1]; human, plasma, iv, 50 mg, AUC0‐last, geometric mean (geometric CV, %), 50 mg IV, single dose, fasted
  AUC: 4780 ng·h/mL
[1]; human, plasma, iv, 50 mg, AUC0‐∞, arithmetic mean ± SD, 50 mg IV, single dose, fasted
  AUC: 5220 ± 2210 ng·h/mL
[1]; human, plasma, iv, 50 mg, AUC0‐∞, geometric mean (geometric CV, %), 50 mg IV, single dose, fasted
  AUC: 4880 ng·h/mL
[1]; [14]
  clearance: 181 mL/min
  Cmax: 687 ± 197 ng/mL
  half-life: 13.8 h
[1]; [15]
  clearance: 171 mL/min
  Cmax: 665 ng/mL
[1]; human, plasma, oral, Absolute oral bioavailability, arithmetic mean ± SD, arithmetic mean ratios, without logarithmic transformation, of AUC0‐∞(dn) oral to IV
  bioavailability: 78.5 ± 12.8%
[1]; human, plasma, po, 100 mg
  Tmax: 1.52 h
[1]; human, plasma, po, 100 mg, AUC0‐last, arithmetic mean ± SD, 100 mg oral tablet, single dose, fasted
  AUC: 7990 ± 3310 ng·h/mL
[1]; human, plasma, po, 100 mg, AUC0‐last, geometric mean (geometric CV, %), 100 mg oral tablet, single dose, fasted
  AUC: 7490 ng·h/mL
[1]; human, plasma, po, 100 mg, AUC0‐∞, arithmetic mean ± SD, 100 mg oral tablet, single dose, fasted
  AUC: 8160 ± 3440 ng·h/mL
[1]; human, plasma, po, 100 mg, AUC0‐∞, geometric mean (geometric CV, %), 100 mg oral tablet, single dose, fasted
  AUC: 7630 ng·h/mL
[1]; [16]
  Cmax: 684 ± 155 ng/mL
  half-life: 14.3 h
[1]; human, plasma, po, 100 mg, geometric mean (geometric CV, %), 100 mg oral tablet, single dose, fasted
  Cmax: 668 ng/mL
[2]; following 50 mg IV administration
  AEs reported: No AEs were reported
[2]; following 100 mg oral tablet, 1 mild and 1 moderate, in 2 subjects
  Number of AEs reported: 2
[2]; single 100‐mg oral and 50‐mg IV doses, healthy subjects
  Tolerability: generally safe and well tolerated
[2]; treatment period 1 day 10, after oral 100 mg
  Peak ALT elevation, subject with moderate AE: 3 × upper limit of normal
Human mass balance
  dose excreted: ≥ 49%
[3]
  Hepatic extraction: < 0.3
[4]
  Maximum tolerated dose as a single agent: 400 mg
[5]; QD, patients with advanced solid tumor
  Maximum tolerated dose: 320 mg
[5]; single dose of 320 mg, patients with advanced tumors
  Tolerability: well tolerated
[6]
  Metabolizing enzyme: primarily metabolized by cytochrome P450 (CYP) 3A4/5
[7]
  Effect of proton‐pump inhibitors on glasdegib PK: do not have a clinically relevant effect
[8]
  Solubility, pH dependence: decreasing solubility as pH increases
Human blood
  Hemolysis in human blood: did not suggest that glasdegib was the cause of hemolysis in human blood
[9]
  Local vascular tissue irritation: did not suggest that glasdegib was the cause of hemolysis in human blood and/or local vascular tissue irritation
[10]
  Administered parent dose recovered in the feces: 19.5%
  Contribution of the glucuronidation pathway via UGT1A9 to elimination: only minor
  Major route of elimination: primarily through CYP3A4 oxidation
  Mean plasma renal clearance: 1.97 L/h
[11]; oral solution compared to instant‐release tablet
  Impact of disintegration and dissolution on absorption kinetics: do not appear to impact the absorption kinetics
[11]; single 100‐mg oral dose, 100‐mg maleate immediate release tablet, healthy subjects
  Geometric mean Cmax: 775.3 ng/mL
[12]
  Plasma to whole blood partitioning: < 1

## [^14C]glasdegib
[10]; single oral dose of 100‐mg/100‐µCi, 6 healthy volunteers
  Mean recovery of radioactivity in urine (as parent and metabolites): 49%
